Most compounds without a hit are left out; they make up all but 1.5% or so of the library.
Cneo AK release = Cryptococcus neoformans lysis via adenylate kinase release | 360,000 tested, 0.2% active | C. neoformans lysis, adenylate kinase release luminescence, 4 h; normalised: neutral wells 0, clomiphene wells 100 | lysis activity, % at 15 µM;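 active = mean lysis activity across replicates of at least 80%, whatever share of replicates individually reach that level; inactive = mean lysis activity below 80%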
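Material – Cryptococcus neoformans yeast cells · Quantity – 5 × 10^6 yeast cells/mL · Buffer or medium – YPD medium · Compound – single dose · Timing – 4 h static compound exposure, 37 °C, read 1 h post-reagent · Signal – adenylate kinase release luminescence · Read-out basis – lysis from increased AK signal · Benchmarks – Clomiphene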
SUMO Mot1 rescue = SUMOylation pathway inhibition by Mot1-301 growth rescue; 320,000 tested, 1% active; growth rescue, % at 18.8 µM; S. cerevisiae Mot1-301 growth rescue, ATP luminescence, 38.5C; percent above DMSO median, 100 means doubled; AID 2716;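 active = every valid replicate shows activation above 250% relative to neutral control wells; inactive = the rest, any valid replicate at or below 250%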
C2C12 statin = suppressors of simvastatin-induced myotoxicity in C2C12 myotubes. rescue of ATP level, % at 7.49 µM. ATP luminescence, 48 h; scaled: DMSO 0, geranylgeraniol control 100. 330,000 tested, 0.78% active. AID 602340;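 active = mean ATP rescue above about 67%, or every replicate alone reaching that limit, limit read from the data, passing the limit was not always enough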;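 note: myotubes were challenged with 10 µM simvastatin during compound exposure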
Mot1 SUMO dose = SUMO pathway inhibitors in yeast Mot1-301 growth; shares compounds with SUMO Mot1 rescue; S. cerevisiae Mot1-301 galactose growth, ATP luminescence, 24 h; -100 = growth of slx-deleted rescue strain; growth activity, percent, % at 42 µM; 2,300 tested, under 10 active; AID 493004;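 active = Signal drops as the depositor expects, and the fitted half-maximal dose is no more than ten times the top valid tested dose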;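 note: more negative values mean stronger growth rescue toward the control strain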
Large screens that a line does not name were inactive (follow-up assays come after a bar, where shown).

C[C@@H]1CN([C@@H](C)CO)C(=O)Cc2cc(NC(=O)Cc3cn(C)c4ccccc34)ccc2O[C@@H]1CN(C)Cc1ccccc1	none (no result: SUMO Mot1 rescue)
O=C(O)c1cc(S(=O)(=O)Nc2ccc(OCc3ccccc3)cc2)ccc1Br	SUMO Mot1 rescue 414.1 | Mot1 SUMO dose inactive
CCCSc1nc2c(cnn2-c2ccc(C)c(C)c2)c(=O)[nH]1	none
O=C(COC(=O)c1ccc([N+](=O)[O-])s1)c1ccc[nH]1	SUMO Mot1 rescue 516.2 | Mot1 SUMO dose inactive
O=c1[nH]c2ccc(NC(=S)Nc3ccc(Cl)cc3)cc2[nH]1	none
COC(=O)c1ccccc1NC(NC(=O)c1ccco1)C(=O)c1ccccc1 (configuration not stated)	SUMO Mot1 rescue 449 | Mot1 SUMO dose inactive
O=C(C[C@@H]1C[C@H]2c3cc(NC(=O)C4CCC4)ccc3O[C@H]2[C@@H](CO)O1)NCc1cccc(F)c1	none (no result: SUMO Mot1 rescue)
C[C@H]1CN([C@@H](C)CO)C(=O)c2cc(NC(=O)Nc3ccc(C(F)(F)F)cc3)ccc2O[C@H]1CN(C)CC1CC1	none (no result: SUMO Mot1 rescue)
CO[C@@H]1CN(C)C(=O)c2cc(NC(=O)Nc3cccc(F)c3)ccc2OC[C@H](C)N(C(=O)C2CC2)C[C@@H]1C	none (no result: SUMO Mot1 rescue)
Cc1ccc(C(=O)N/C(=C\c2cccs2)C(=O)NCCc2c[nH]c3ccccc23)cc1	SUMO Mot1 rescue 493.7 (no result: Cneo AK release, C2C12 statin) | Mot1 SUMO dose inactive
COc1ccccc1NC(NC(=O)c1ccco1)C(=O)c1ccccc1 (configuration not stated)	SUMO Mot1 rescue 839 | Mot1 SUMO dose inactive
Cc1cc(C)n2c(SCc3ccc(Br)cc3)nnc2n1	none (no result: C2C12 statin)
O=C(Nc1ccccc1)N1CCN(c2ccccn2)CC1	none
C[C@@H]1CN([C@@H](C)CO)C(=O)c2cc(NS(=O)(=O)c3ccc(Cl)cc3)ccc2O[C@@H]1CN(C)C(=O)Nc1ccccc1	none (no result: SUMO Mot1 rescue)
C[C@@H]1CN([C@@H](C)CO)C(=O)c2cc(NC(=O)CCC(F)(F)F)ccc2O[C@@H](C)CCCCO[C@@H]1CN(C)C	none (no result: Cneo AK release, SUMO Mot1 rescue)
COc1ccc(CNC(=O)C[C@@H]2C[C@@H]3c4cc(NS(C)(=O)=O)ccc4O[C@@H]3[C@H](CO)O2)cc1	none (no result: SUMO Mot1 rescue)
Cc1ccc2c(c1)N(CC(=O)NCCCN1CCN(C)CC1)C(=O)CO2	SUMO Mot1 rescue 634 | Mot1 SUMO dose inactive
CCC(=O)N[C@H]1CC[C@@H](CC(=O)NCC2CCCCC2)O[C@@H]1CO	none (no result: SUMO Mot1 rescue)
C[C@H]1CN([C@@H](C)CO)C(=O)c2cc(-c3cccc(C#N)c3)cnc2O[C@@H]1CN(C)Cc1ccccc1	none (no result: SUMO Mot1 rescue)
Cc1noc(C)c1S(=O)(=O)Nc1ccc2c(c1)CC(=O)N([C@@H](C)CO)C[C@H](C)[C@H](CN(C)Cc1ccc(Cl)c(Cl)c1)O2	none (no result: SUMO Mot1 rescue)
COc1ccc(NC(=O)Nc2ccc3c(c2)C(=O)N([C@@H](C)CO)C[C@@H](C)[C@@H](CN(C)S(C)(=O)=O)OCCCC[C@@H](C)O3)cc1	none (no result: SUMO Mot1 rescue, C2C12 statin)
O=C(C=C1SCCS1)/C=C/c1ccco1	none (no result: Cneo AK release, C2C12 statin)
CCn1cc(C(=O)N2CCN(c3ccc(OC)cc3)CC2)c(=O)c2cc(S(=O)(=O)N3CCOCC3)ccc21	SUMO Mot1 rescue 798.4 | Mot1 SUMO dose inactive
COc1cccc(-c2csc(N3CCN(C(=O)Nc4ccc(F)cc4)CC3)n2)c1	none
CC1CC(C)(C)N(C(=O)CN2C(=O)CCC2=O)c2ccccc21 (configuration not stated)	SUMO Mot1 rescue 371 | Mot1 SUMO dose inactive
C=CSc1sc(Cl)c(N(C)C)c1[N+](=O)[O-]	SUMO Mot1 rescue 411 | Mot1 SUMO dose inactive
O=C(NC1Cc2ccccc2C1)[C@H]1[C@H](CO)[C@H]2Cn3c(cccc3=O)[C@H]2N1C(=O)C1CCC1	none (no result: SUMO Mot1 rescue)
CC(C)(C)NC(=O)N1CCC(CO)(Cc2ccccc2Cl)CC1	none
CC(=O)NCCc1nc2cc(NC(=O)c3ccc(F)cc3)ccc2n1C	SUMO Mot1 rescue 741 | Mot1 SUMO dose inactive
COc1nc(OC)nc(N2CCC(C(=O)NC3CCCCCC3)CC2)n1	SUMO Mot1 rescue 382 | Mot1 SUMO dose inactive
CCC(=O)Nc1ccc2c(c1)C(=O)N(C)C[C@@H](OC)[C@H](C)CN(Cc1ccccn1)[C@@H](C)CO2	none (no result: SUMO Mot1 rescue)
Cc1ccc(C(=O)N/C(=C\c2cccs2)C(=O)NCc2ccncc2)cc1	SUMO Mot1 rescue 611.7 | Mot1 SUMO dose inactive
Cc1onc(-c2c(F)cccc2Cl)c1C(=O)N1CCc2ccccc2C1	none (no result: Cneo AK release)
C[C@@H]1CN([C@@H](C)CO)C(=O)c2cc(NS(=O)(=O)c3ccc(Cl)cc3)ccc2O[C@@H](C)CCCCO[C@H]1CN(C)CC1CCCCC1	none (no result: SUMO Mot1 rescue, C2C12 statin)
Cc1cccc2nc(CSc3ccccc3N)cn12	none (no result: Cneo AK release)
Cc1ccnc(NC(c2cccnc2)c2ccc3cccnc3c2O)c1 (configuration not stated)	SUMO Mot1 rescue active (no result: Cneo AK release, C2C12 statin) | Mot1 SUMO dose inactive
COc1ccccc1C1CC(=O)Oc2cc(O)ccc21 (configuration not stated)	none (no result: SUMO Mot1 rescue)
Cc1ccc(C)c(OCC(=O)N(Cc2nnc(-c3ccccc3Cl)o2)C2CC2)c1	none
Cc1nc2nc3c(c(=O)n2[nH]1)CCC3	none (no result: Cneo AK release, C2C12 statin)
CN(C)CCCNC(=O)C[C@H]1CC[C@H](NC(=O)Cc2cccnc2)[C@@H](CO)O1	none (no result: SUMO Mot1 rescue)
COc1ccccc1CC1(C)C(=O)Nc2ccc(S(=O)(=O)NC3CCCCC3)cc21 (configuration not stated)	none (no result: SUMO Mot1 rescue)
CCOC(=O)C1=C(C)C(c2ccc(OC)cc2OC)NC(=O)N1 (configuration not stated)	none (no result: Cneo AK release)
Cc1onc(-c2ccccc2Cl)c1C(=O)N1CCc2ccccc2C1	SUMO Mot1 rescue 680 | Mot1 SUMO dose inactive
C[C@@H]1CN([C@@H](C)CO)C(=O)c2cc(C#Cc3ccccn3)cnc2O[C@@H]1CN(C)CC1CCCC1	none (no result: Cneo AK release, SUMO Mot1 rescue)
C[C@H](CO)N1C[C@H](C)[C@H](CN(C)Cc2ccc(C(F)(F)F)cc2)OCCCC[C@H](C)Oc2ccc(NC(=O)c3ccccc3)cc2C1=O	none (no result: SUMO Mot1 rescue, C2C12 statin)
CC(C)C(=O)Nc1ccc2c(c1)nc(CCN1CCCCC1)n2C	none
COc1ccc(CN(C)C(=O)c2sccc2-c2ccccc2)c(OC)c1	SUMO Mot1 rescue 485 (no result: C2C12 statin) | Mot1 SUMO dose inactive
O=C(NNC(=O)c1ccccc1O)c1ccco1	SUMO Mot1 rescue active (no result: Cneo AK release, C2C12 statin) | Mot1 SUMO dose inactive
CCNC(=S)Nc1ccc(Oc2ccccc2)cc1	none (no result: SUMO Mot1 rescue, C2C12 statin)
O=C(N[C@@H]1C=C[C@H](CC(=O)N2CCCCC2)O[C@H]1CO)c1ccc2c(c1)OCO2	none (no result: SUMO Mot1 rescue)
CC(=O)N(C)C[C@@H]1Oc2cc(-c3cccc(C#N)c3)ccc2S(=O)(=O)N([C@H](C)CO)C[C@@H]1C	none (no result: SUMO Mot1 rescue)
C=C(C)Cn1c(N)cc(=O)nc1SCC(=O)Nc1cccc(C(F)(F)F)c1	SUMO Mot1 rescue 413 (no result: C2C12 statin) | Mot1 SUMO dose inactive
CCCC(=O)Nc1ccc2c(c1)nc(CN1CCN(C(=O)OCC)CC1)n2C	none
C[C@H](CO)N1C[C@H](C)[C@@H](CN(C)CC2CC2)Oc2ccc(NS(=O)(=O)c3ccc(Cl)cc3)cc2CC1=O	none (no result: SUMO Mot1 rescue)
CCCN1C[C@@H](C)[C@@H](OC)CN(C)C(=O)c2cc(NC(=O)Nc3ccccc3F)ccc2OC[C@H]1C	none (no result: SUMO Mot1 rescue)
O=c1[nH]c(=O)n(C2CCCO2)cc1Br (configuration not stated)	SUMO Mot1 rescue 678 | Mot1 SUMO dose inactive
COc1ccccc1NC(=O)c1nn(C)cc1Br	SUMO Mot1 rescue 669 | Mot1 SUMO dose inactive

High-throughput results as filed in PubChem.
